Consider four compounds from ChEMBL document CHEMBL1949565, “4-nitrobenzyloxycarbonyl derivatives of O(6)-benzylguanine as hypoxia-activated prodrug inhibitors of O(6)-alkylguanine-DNA alkyltransferase (AGT), which produces resistance to agents targeting the O-6 position of DNA guanine” (J Med Chem, 2011).

The species entered for series [1] is Homo sapiens. In words: Inhibition of human recombinant AGT assessed as prevention of O6-(2-chloroethyl)guanine and N1,O6-ethanoguanine-DNA adduct repair at 50 uM after 30 mins by fluorescence assay. The gist of the method:
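About 40 fmol purified recombinant human AGT in stabilization buffer (20 mM Tris-HCl, 1 mM EDTA, BSA 1 mg/mL, 0.1 mM DTT, L1210 DNA, pH 7.4) preincubated with inhibitor for 30 min at 37 °C. It was then incubated 30 min at 37 °C with L1210 DNA bearing O6-chloroethylguanine/N1,O6-ethanoguanine lesions (~50 fmol). Unrepaired lesions were converted to cross-links at 50 °C for 2–3 h. Cross-linking was read by Hoechst 33258 fluorescence before and after heat denaturation.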

A short description of series [2]: Prodrug activation assessed as formation of O6-benzylguanine under oxygen-deficient condition at 20 uM after 1 hr by HPLC analysis in presence of NADPH:CYP450 reductase. The format is ADME. The gist of the method:
(§1)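 Test agent at 20 μM (from DMSO) in 100 mM potassium phosphate pH 7.4 at 37 °C, with either cytochrome P450 reductase plus 1 mM NADPH, or 0.16 units/mL xanthine oxidase plus 1 mM xanthine. Oxygen deficiency came from glucose oxidase/catalase with 10 mM glucose. Aerobic mixtures omitted glucose and were shaken as shallow layers in sealed flasks. Samples at 0 and 1 h were quenched with acetonitrile and analysed by HPLC.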

Series [3] concerns EMT6. Description: Prodrug activation in mouse EMT6 cells assessed as formation of O6-benzylguanine under normoxic condition at 20 uM after 3 hrs by HPLC analysis. In kind it is cell-based. The conditions noted are these: emt6, 3 h. A digest of the protocol: (§2)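 Cells at 10^7/mL with ~20 μM prodrug at 37 °C: EMT6 in DMEM with 10% FBS, DU145 in α-MEM with 10% FBS, each with 10 mM glucose. Normoxic suspensions were shaken as shallow layers in flasks. Oxygen-deficient incubations used sealed tubes with an extra 10 mM glucose, glucose oxidase 2 units/mL and catalase 120 units/mL. Samples at 0–3 h were acetonitrile-extracted and analysed by HPLC.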

Series [4] can be described thus: Prodrug activation assessed as formation of O6-benzylguanine under oxygen-deficient condition at 20 uM after 1 hr by HPLC analysis in presence of xanthine/xanthine oxidase. A digest of the protocol: as §1
For series [5], the system named is DU-145. In words: Prodrug activation in human DU145 cells assessed as formation of O6-benzylguanine under normoxic condition at 20 uM after 3 hrs by HPLC analysis. The format is cell-based. The conditions noted are these: du-145, 3 h. A digest of the protocol: as §2
Series [6] is described as follows: Prodrug activation assessed as formation of O6-benzylguanine under normoxic condition at 20 uM after 1 hr by HPLC analysis in presence of xanthine/xanthine oxidase. The gist of the method: as §1
The nature of series [7]: Prodrug activation assessed as formation of O6-benzylguanine in presence of Zn/EDTA. A digest of the protocol: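 Each agent at 50 μM in 50 mM Tris-HCl, 10 mM EDTA, pH 7.0, was shaken briefly with about 4 mg/mL Zn dust at room temperature. After centrifugation, the supernatant was analysed by reverse-phase HPLC with UV detection at 280 nm.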
Series [8] is described as follows: Prodrug activation assessed as formation of O6-benzylguanine under normoxic condition at 20 uM after 1 hr by HPLC analysis in presence of NADPH:CYP450 reductase. In kind it is ADME. The gist of the method:
as §1

Series [9] relates to EMT6. In words: Prodrug activation in mouse EMT6 cells assessed as formation of O6-benzylguanine under oxygen-deficient condition at 20 uM after 3 hrs by HPLC analysis. The format is cell-based. The conditions noted are these: emt6, 3 h. The gist of the method:
as §2

Series [10] has as its system DU-145. In words: Inhibition of AGT-mediated potentiation of laromustine-induced cytotoxicity in human DU145 cells at 40 uM pretreated for 6 hrs prior laromustine addition measured after 24 hrs incubation under oxygen deficiency condition by clonogenic assay. The format is functional, cell-based. The gist of the method:
(§3)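 DU145 monolayers seeded at 2.5 × 10^5 cells per flask and treated 3 days later. Pretreatment with prodrug for 6 h, then laromustine added in medium for 24 h at 37 °C; DMSO ≤ 0.05%. For oxygen deficiency, glucose oxidase 2 units/mL plus catalase 120 units/mL in high-glucose DMEM, with flasks nitrogen-flushed and sealed. Aerobic flasks were unsealed and lacked these enzymes. Colonies were crystal-violet stained after 10–14 days; plating in duplicate.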

Series [11] has as its system DU-145. Description: Inhibition of AGT-mediated potentiation of laromustine-induced cytotoxicity in human DU145 cells at 40 uM pretreated for 6 hrs prior laromustine addition measured after 24 hrs incubation under normoxic condition by clonogenic assay. The format is functional, cell-based. The gist of the method: as §3
The subject of series [12] is DU-145. In words: Prodrug activation in human DU145 cells assessed as formation of O6-benzylguanine under oxygen-deficient condition at 20 uM after 3 hrs by HPLC analysis. In kind it is cell-based. The conditions noted are these: du-145, 3 h. The gist of the method:
as §2

For series [13], the species on record is Homo sapiens. Description: Inhibition of human recombinant AGT assessed as prevention of O6-(2-chloroethyl)guanine and N1,O6-ethanoguanine-DNA adduct repair at 0.1 uM after 30 mins by fluorescence assay. The gist of the method:
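Purified recombinant human AGT (~40 fmol) in stabilization buffer (20 mM Tris-HCl, 1 mM EDTA, 1 mg/mL BSA, 0.1 mM DTT, 2 μg/mL L1210 DNA, pH 7.4) preincubated with inhibitor 30 min, 37 °C. Then added to L1210 DNA substrate treated with a chloroethylating hydrazine (~50 fmol lesions), 30 min, 37 °C. Heated 50 °C 2–3 h. Cross-links quantified by Hoechst 33258 fluorescence before/after heat denaturation. Inhibition derived from remaining cross-link precursors.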

The source made the active and inactive calls. The calls are words filed in the database; no cut-off is given here.

Take `O=C(Nc1nc(OCc2ccccc2)c2nc[nH]c2n1)OCc1ccc([N+](=O)[O-])cc1`: in the series listed under Homo sapiens [1], the inhibition was less than 1%. For the same compound, the Drug metabolism in series [2] is less than 0.05 µM; in the series with EMT6 [3] it was “Not Active”; in series [4], 2.8 µM; in the series with DU-145 [5], “Not Active”; in series [6], less than 0.05 µM; in [8], less than 0.05 µM. Also, the Drug metabolism result with EMT6 [9] was “Active”. Also, the Drug degradation in series [7] was found to be 4 %molar.

On to `CC(OC(=O)Nc1nc(OCc2ccccc2)c2nc[nH]c2n1)c1ccc([N+](=O)[O-])cc1` (stereo unspecified), for which the inhibition in the series listed under Homo sapiens [1] was less than 1%. In addition, the Drug metabolism in series [2] was 0.1 µM; with EMT6 [3], “Not Active”; in [4], 11.6 µM; in the series with DU-145 [5] it was “Not Active”; in series [6] it was less than 0.05 µM; in series [8] it was less than 0.05 µM. Further, the Drug metabolism entry in the series with EMT6 [9] was “Active”. Besides, the Drug degradation in series [7] came out at 35.4 %molar.

On to `CC(C)(OC(=O)Nc1nc(OCc2ccccc2)c2nc[nH]c2n1)c1ccc([N+](=O)[O-])cc1`, for which the inhibition in the series filed under Homo sapiens [1] was less than 1%. Further, the Drug metabolism in [2] was 13.9 µM; with EMT6 [3], “Not Active”; in [4], 14.8 µM; in the series with DU-145 [5] it was “Not Active”; in [6], less than 0.05 µM; in [8], 0.1 µM. Further, the Drug metabolism entry in the series on EMT6 [9] and in the series with DU-145 [12] was “Active” throughout. In the series with DU-145 [10], the inhibition entry is “Active”. Also, the inhibition result in the series on DU-145 [11] was “inactive”. In addition, the Drug degradation in series [7] was 54.8 %molar.

On to `Nc1nc(OCc2ccccc2)c2nc[nH]c2n1`, for which the inhibition in the series listed under Homo sapiens [13] turned out to be 47%.

Broadly, the inhibition is how much of the control response was suppressed.
